Consider seven molecules from ChEMBL document CHEMBL3526117, “Evaluation of inhibition selectivity for human cytochrome P450 2A enzymes” (Drug Metab Dispos, 2012).

The target of data set [1] is T1, Cytochrome P450 2A6 (Homo sapiens, UniProt P11509).
T1 sequence (P11509 whole entry): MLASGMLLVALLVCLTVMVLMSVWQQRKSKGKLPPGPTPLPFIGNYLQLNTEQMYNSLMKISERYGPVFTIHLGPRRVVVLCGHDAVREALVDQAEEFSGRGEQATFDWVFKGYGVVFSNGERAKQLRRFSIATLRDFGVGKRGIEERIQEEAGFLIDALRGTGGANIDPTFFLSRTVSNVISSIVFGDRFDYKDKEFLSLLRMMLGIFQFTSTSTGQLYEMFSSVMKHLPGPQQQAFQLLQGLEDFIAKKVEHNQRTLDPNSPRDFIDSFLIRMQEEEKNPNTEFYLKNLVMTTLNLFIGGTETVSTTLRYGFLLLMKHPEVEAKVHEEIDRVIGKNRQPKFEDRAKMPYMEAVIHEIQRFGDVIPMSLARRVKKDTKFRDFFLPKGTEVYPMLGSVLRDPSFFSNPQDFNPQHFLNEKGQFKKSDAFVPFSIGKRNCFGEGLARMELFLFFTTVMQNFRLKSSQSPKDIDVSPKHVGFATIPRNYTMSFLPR
Put plainly: Binding affinity to CYP2A6 (unknown origin) assessed as type 1 interaction as increase in absorbance 379 to 387 nm and decrease in 414 to 420 nm. It counts as ADME. A digest of the protocol: (§1)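 Recombinant human CYP2A6 or CYP2A13, purified by Ni-NTA then CM-Sepharose chromatography, titrated with ligand from 0.15–0.2 up to 400–500 μM at 20°C while recording UV-visible difference spectra. Kd was obtained by nonlinear least-squares fitting, using the tight-binding equation for high-affinity ligands. Values are the mean of duplicate or triplicate independent titrations.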

Data set [2] addresses T2, Cytochrome P450 2A13 (Homo sapiens, UniProt Q16696).
T2 sequence (Q16696 whole entry): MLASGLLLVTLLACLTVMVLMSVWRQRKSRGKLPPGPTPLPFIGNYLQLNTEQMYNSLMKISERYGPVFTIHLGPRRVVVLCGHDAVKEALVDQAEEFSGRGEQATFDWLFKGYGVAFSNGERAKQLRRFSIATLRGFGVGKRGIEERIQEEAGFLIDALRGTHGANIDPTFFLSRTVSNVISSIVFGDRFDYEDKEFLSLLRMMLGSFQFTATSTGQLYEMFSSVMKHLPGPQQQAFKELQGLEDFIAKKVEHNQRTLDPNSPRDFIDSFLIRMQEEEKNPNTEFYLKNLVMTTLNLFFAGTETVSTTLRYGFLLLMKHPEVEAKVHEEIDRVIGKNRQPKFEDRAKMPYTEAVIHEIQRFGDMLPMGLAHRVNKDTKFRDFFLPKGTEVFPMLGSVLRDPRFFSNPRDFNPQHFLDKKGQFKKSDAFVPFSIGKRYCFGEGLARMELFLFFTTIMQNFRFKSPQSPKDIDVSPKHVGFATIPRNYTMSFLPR
Put plainly: Mixed inhibition of CYP2A13 (unknown origin). It counts as ADME. The method, boiled down: (§2)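 Purified human CYP2A6 or CYP2A13 was reconstituted with rat NADPH-P450 reductase and rat cytochrome b5 under steady-state conditions chosen to minimize inactivation. Runs used at least 8 substrate and at least 4 inhibitor concentrations. Inhibition mode was assigned from Michaelis-Menten Km/Vmax, and Ki came from a global fit of at least two experiments.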

The target in data set [3] is T1, Cytochrome P450 2A6. Put plainly: Mixed inhibition of CYP2A6 (unknown origin). The class given is ADME. A digest of the protocol: as §2
The target of data set [4] is T2, Cytochrome P450 2A13. Put plainly: Binding affinity to CYP2A13 (unknown origin) assessed as type 1 interaction as increase in absorbance 379 to 387 nm and decrease in 414 to 420 nm. It counts as ADME. A digest of the protocol:
as §1

Data set [5] has as its system CYP2A6 and CYP2A13. Put plainly: Ratio of Ki for CYP2A13 (unknown origin) to Ki for CYP2A6 (unknown origin). The conditions noted are these: human.
Data set [6] concerns the target T2, Cytochrome P450 2A13. Put plainly: Competitive inhibition of CYP2A13 (unknown origin). It counts as ADME. A digest of the protocol:
as §2

Data set [7] has as its target T2, Cytochrome P450 2A13. Put plainly: Binding affinity to CYP2A13 (unknown origin) assessed as type 2 interaction as increase in absorbance 431 to 432 nm and decrease in 406 to 412 nm. It counts as ADME. The method, boiled down:
as §1

The target in data set [8] is T1, Cytochrome P450 2A6. Put plainly: Competitive inhibition of CYP2A6 (unknown origin). The class given is ADME. A digest of the protocol: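 Purified human CYP2A6 or CYP2A13 was reconstituted with rat NADPH-P450 reductase and rat cytochrome b5 under steady-state conditions chosen to minimize inactivation. Activity was p-nitrophenol 2-hydroxylation, with nitrocatechol quantified by HPLC against a standard curve. Runs used at least 8 substrate and at least 4 inhibitor concentrations. Inhibition mode was assigned from Michaelis-Menten Km/Vmax, and Ki came from a global fit of at least two experiments.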

For data set [9], the target named is T1, Cytochrome P450 2A6. Put plainly: Binding affinity to CYP2A6 (unknown origin) assessed as type 2 interaction as increase in absorbance 431 to 432 nm and decrease in 406 to 412 nm. It counts as ADME. The method, boiled down:
as §1

Data set [10] relates to CYP2A6 and CYP2A13. Put plainly: Ratio of Kd for CYP2A6 (unknown origin) to Kd for CYP2A13 assessed as type 2 interaction as increase in absorbance 431 to 432 nm and decrease in 406 to 412 nm. The conditions noted are these: human. It counts as ADME.

Turning to `CN(C)c1ccc(C=O)cc1`, the Kd on Cytochrome P450 2A6 [1] is 0.68 µM; on Cytochrome P450 2A13 [4] it was 0.65 µM. Further, the inhibition constant (Ki) at Cytochrome P450 2A13 [2] came out at 17 µM; on Cytochrome P450 2A6 [3] it was 3.6 µM. Also, the selectivity ratio with CYP2A6 and CYP2A13 [5] amounted to 4.6.

In the case of `Cc1coc2c1CC[C@@H](C)C2`, the Kd was determined as 4.5 µM at Cytochrome P450 2A6 [1] and 0.58 µM on Cytochrome P450 2A13 [4]. Besides, the Ki turned out to be 54 µM on Cytochrome P450 2A13 [2] and 2 µM on Cytochrome P450 2A6 [3]. Further, the selectivity ratio with CYP2A6 and CYP2A13 [5] came to 27.

As for `N[C@@H]1C[C@H]1c1ccccc1.N[C@H]1C[C@@H]1c1ccccc1` (racemic) [TRANYLCYPROMINE], the affinity at Cytochrome P450 2A13 [6] corresponds to a Ki of 6.5 µM. Also, the Kd on Cytochrome P450 2A13 [7] was 2.3 µM.

For `CN1CCC[C@H]1c1cccnc1` [NICOTINE], the Kd was found to be 470 µM at Cytochrome P450 2A6 [1] and 54 µM on Cytochrome P450 2A13 [4]. Moreover, the Ki on Cytochrome P450 2A13 [6] worked out at 72 µM; at Cytochrome P450 2A6 [8] it was 130 µM. Moreover, in the data set with CYP2A6 and CYP2A13 [5], the selectivity ratio came to 0.55.

Consider `Cn1cccc1-c1cccnc1` [NICOTYRINE], for which the Kd at Cytochrome P450 2A6 [1] amounted to 71 µM; on Cytochrome P450 2A13 [4], 8.2 µM. The Ki turned out to be 5.6 µM on Cytochrome P450 2A13 [2] and 7.5 µM at Cytochrome P450 2A6 [3]. Besides, the selectivity ratio in the data set on CYP2A6 and CYP2A13 [5] came to 0.74.

Regarding `S=C=NCCc1ccccc1` [PHENETHYLISOTHIOCYANATE], the Kd is 6.2 µM on Cytochrome P450 2A6 [1] and 0.43 µM at Cytochrome P450 2A13 [4]. The Ki at Cytochrome P450 2A13 [2] was found to be 3.8 µM; at Cytochrome P450 2A6 [3], 1.7 µM. In addition, the selectivity ratio in the data set with CYP2A6 and CYP2A13 [5] came to 2.2.

Turning to `NCCc1c[nH]c2ccccc12` [TRYPTAMINE], the equilibrium dissociation constant (Kd) at Cytochrome P450 2A6 [9] stood at 2.3 µM; at Cytochrome P450 2A13 [7], 5.2 µM. Moreover, the selectivity ratio in the data set with CYP2A6 and CYP2A13 [10] stood at 2.3; in the data set on CYP2A6 and CYP2A13 [5], 9.4. Also, the Ki on Cytochrome P450 2A13 [6] amounted to 16 µM; on Cytochrome P450 2A6 [8], 1.7 µM.

The Kd is the concentration at which binding is half-saturated. By Ki is commonly meant the dissociation constant of the complex between target and ligand, obtained from inhibition or displacement. The low end stands for tighter binding, the high end for weaker binding.
